Measured values as given in ChEMBL document CHEMBL1212938, “Inhibition of mycobacterial replication by pyrimidines possessing various C-5 functionalities and related 2'-deoxynucleoside analogues using in vitro and in vivo models” (J Med Chem, 2010).
In brackets after ≈: the same amount, converted by molar mass. Activity calls are given as the source filed them. The rule behind the calls is not given here.

Assays:
Staphylococcus aureus = assay: Antibacterial activity against Staphylococcus aureus at 100 ug/ml after 16 to 20 hrs by broth microdilution method; type: functional, organism-based
[1] = test system: Staphylococcus epidermidis; assay: Antibacterial activity against Staphylococcus epidermidis at 100 ug/ml after 16 to 20 hrs by broth microdilution method; type: functional, organism-based
Enterococcus faecalis = assay: Antibacterial activity against Enterococcus faecalis at 100 ug/ml after 16 to 20 hrs by broth microdilution method; type: functional, organism-based
Bacillus subtilis = assay: Antibacterial activity against Bacillus subtilis at 100 ug/ml after 16 to 20 hrs by broth microdilution method; type: functional, organism-based
Streptococcus pneumoniae = assay: Antibacterial activity against Streptococcus pneumoniae at 100 ug/ml after 16 to 20 hrs by broth microdilution method; type: functional, organism-based
Streptococcus pyogenes = assay: Antibacterial activity against Streptococcus pyogenes at 100 ug/ml after 16 to 20 hrs by broth microdilution method; type: functional, organism-based
Listeria monocytogenes = assay: Antibacterial activity against Listeria monocytogenes at 100 ug/ml after 16 to 20 hrs by broth microdilution method; type: functional, organism-based
Salmonella typhimurium = assay: Antibacterial activity against Salmonella Typhimurium at 100 ug/ml after 16 to 20 hrs by broth microdilution method; type: functional, organism-based; details: Salmonella enterica subsp. enterica serovar Typhimurium
Escherichia coli = assay: Antibacterial activity against Escherichia coli at 100 ug/ml after 16 to 20 hrs by broth microdilution method; type: functional, organism-based
Proteus vulgaris = assay: Antibacterial activity against Proteus vulgaris at 100 ug/ml after 16 to 20 hrs by broth microdilution method; type: functional, organism-based
Pseudomonas aeruginosa = assay: Antibacterial activity against Pseudomonas aeruginosa at 100 ug/ml after 16 to 20 hrs by broth microdilution method; type: functional, organism-based
[2] = test system: Mycobacterium tuberculosis; assay: Antitubercular activity against Mycobacterium tuberculosis H37Ra after 6 days by microplate alamar blue assay; type: functional; details: 144 h
Summary of the method: (§1)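 MABA run in 7H9GC medium, with drug diluted from DMSO stocks made at 100× the highest final concentration. Final levels were 100, 50, 10, 5, 2.5 and 1 μg/mL in triplicate, and the experiment was done three times. Inoculum was 2.5 × 10⁵ CFU/mL final. Alamar Blue plus Tween-80 was added once bacteria-only control wells turned pink, from day 6 on, and plates were read visually and by fluorescence after 24 h. Visual MIC is the lowest concentration preventing the blue-to-pink change. Mean percent inhibition was taken relative to bacteria-only and medium-only wells.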

[3] = test system: Mycobacterium tuberculosis; assay: Antitubercular activity against Mycobacterium tuberculosis H37Ra at 100 ug/ml after 6 days by microplate alamar blue assay; type: functional; details: 144 h; summary of the method: as §1
[4] = test system: Mycobacterium tuberculosis; assay: Antitubercular activity against Mycobacterium tuberculosis H37Ra at 50 ug/ml after 6 days by microplate alamar blue assay; type: functional; details: 144 h; summary of the method: as §1
[5] = test system: Mycobacterium tuberculosis; assay: Antitubercular activity against Mycobacterium tuberculosis H37Ra at 10 ug/ml after 6 days by microplate alamar blue assay; type: functional; details: 144 h; summary of the method: as §1
[6] = Cytotoxicity against human HuH7 cells assessed as cell viability after 2 days by XTT assay; type: cell-based, Huh-7; details: HuH7 cells
Summary of the method: (§2)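 Huh-7 cells seeded at 1 × 10⁵ cells/well and left to attach 6-8 h. Medium then replaced with compound at 200, 100, 50, 10 or 1 μg/mL, with a DMSO control, and incubated 2 days at 37 °C. Viability by XTT, absorbance read at 450-500 nm.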

[7] = Cytotoxicity against human HuH7 cells assessed as cell viability at 200 ug/ml after 2 days by XTT assay; type: cell-based; details: huh-7, 48 h; summary of the method: as §2
[8] = Cytotoxicity against human HuH7 cells assessed as cell viability at > 200 ug/ml after 2 days by [3H]thymidine incorporation assay; type: cell-based; details: huh-7, 48 h

CCCCCCCCCCCC#Cc1c[nH]c(=O)[nH]c1=O
Activity (Staphylococcus aureus): inactive | Activity [1]: inactive | Activity (Enterococcus faecalis): inactive | Activity (Bacillus subtilis): inactive | Activity (Streptococcus pneumoniae): inactive | Activity (Streptococcus pyogenes): inactive | Activity (Listeria monocytogenes): inactive | Activity (Salmonella typhimurium): inactive | Activity (Escherichia coli): inactive | Activity (Proteus vulgaris): inactive | Activity (Pseudomonas aeruginosa): inactive

COC(CBr)c1c[nH]c(=O)[nH]c1=O (stereo not given)
Activity (Staphylococcus aureus): inactive | Activity [1]: inactive | Activity (Enterococcus faecalis): inactive | Activity (Streptococcus pneumoniae): inactive | Activity (Streptococcus pyogenes): inactive | Activity (Salmonella typhimurium): inactive | Activity (Escherichia coli): inactive | Activity (Proteus vulgaris): inactive | Activity (Pseudomonas aeruginosa): inactive

CCCCCCCCc1cc2c[nH]c(=O)nc2o1
Activity (Staphylococcus aureus): inactive | Activity [1]: inactive | Activity (Enterococcus faecalis): inactive | Activity (Bacillus subtilis): inactive | Activity (Streptococcus pneumoniae): inactive | Activity (Streptococcus pyogenes): inactive | Activity (Listeria monocytogenes): inactive | Activity (Salmonella typhimurium): inactive | Activity (Escherichia coli): inactive | Activity (Proteus vulgaris): inactive | Activity (Pseudomonas aeruginosa): inactive

O=c1[nH]cc(C(CI)OCC(F)(F)F)c(=O)[nH]1 (stereo not given)
Activity (Staphylococcus aureus): inactive | Activity [1]: inactive | Activity (Enterococcus faecalis): inactive | Activity (Streptococcus pneumoniae): inactive | Activity (Streptococcus pyogenes): inactive | Activity (Salmonella typhimurium): inactive | Activity (Escherichia coli): inactive | Activity (Proteus vulgaris): inactive | Activity (Pseudomonas aeruginosa): inactive

O=c1[nH]cc(C(CI)OCCBr)c(=O)[nH]1 (stereo not given)
Activity (Staphylococcus aureus): inactive | Activity [1]: inactive | Activity (Enterococcus faecalis): inactive | Activity (Streptococcus pneumoniae): inactive | Activity (Streptococcus pyogenes): inactive | Activity (Salmonella typhimurium): inactive | Activity (Escherichia coli): inactive | Activity (Proteus vulgaris): inactive | Activity (Pseudomonas aeruginosa): inactive

O=C(O)/C=C/c1c[nH]c(=O)[nH]c1=O
Activity (Staphylococcus aureus): inactive | Activity [1]: inactive | Activity (Enterococcus faecalis): inactive | Activity (Streptococcus pneumoniae): inactive | Activity (Streptococcus pyogenes): inactive | Activity (Salmonella typhimurium): inactive | Activity (Escherichia coli): inactive | Activity (Proteus vulgaris): inactive | Activity (Pseudomonas aeruginosa): inactive

CCCCCCCCCCc1cc2c[nH]c(=O)nc2o1
Activity (Staphylococcus aureus): inactive | Activity [1]: inactive | Activity (Enterococcus faecalis): inactive | Activity (Bacillus subtilis): inactive | Activity (Streptococcus pneumoniae): inactive | Activity (Streptococcus pyogenes): inactive | Activity (Listeria monocytogenes): inactive | Activity (Salmonella typhimurium): inactive | Activity (Escherichia coli): inactive | Activity (Proteus vulgaris): inactive | Activity (Pseudomonas aeruginosa): inactive

O=c1[nH]cc(C#Cc2ccccc2)c(=O)[nH]1
MIC50 [2]: > 10 µg/mL | inhibition at 100 µg/mL [3]: 90% | inhibition at 50 µg/mL [4]: 90% | inhibition at 10 µg/mL [5]: 40% | CC50 at 48 h [6]: > 100 µg/mL | Activity [7]: Non-toxic | Activity [8]: Non-toxic | Activity (Staphylococcus aureus): inactive | Activity [1]: inactive | Activity (Enterococcus faecalis): inactive | Activity (Bacillus subtilis): inactive | Activity (Streptococcus pneumoniae): inactive | Activity (Streptococcus pyogenes): inactive | Activity (Listeria monocytogenes): inactive | Activity (Salmonella typhimurium): inactive | Activity (Escherichia coli): inactive | Activity (Proteus vulgaris): inactive | Activity (Pseudomonas aeruginosa): inactive

CCCC#Cc1c[nH]c(=O)[nH]c1=O
Activity (Staphylococcus aureus): inactive | Activity [1]: inactive | Activity (Enterococcus faecalis): inactive | Activity (Bacillus subtilis): inactive | Activity (Streptococcus pneumoniae): inactive | Activity (Streptococcus pyogenes): inactive | Activity (Listeria monocytogenes): inactive | Activity (Salmonella typhimurium): inactive | Activity (Escherichia coli): inactive | Activity (Proteus vulgaris): inactive | Activity (Pseudomonas aeruginosa): inactive

COC(CCl)c1c[nH]c(=O)[nH]c1=O (stereo not given)
Activity (Staphylococcus aureus): inactive | Activity [1]: inactive | Activity (Enterococcus faecalis): inactive | Activity (Streptococcus pneumoniae): inactive | Activity (Streptococcus pyogenes): inactive | Activity (Salmonella typhimurium): inactive | Activity (Escherichia coli): inactive | Activity (Proteus vulgaris): inactive | Activity (Pseudomonas aeruginosa): inactive

CCCc1cc2c[nH]c(=O)nc2o1
MIC50 [2]: 100 µg/mL (≈ 561 µM) | inhibition at 100 µg/mL [3]: 50% | inhibition at 10 µg/mL [5]: 0% | Activity (Staphylococcus aureus): inactive | Activity [1]: inactive | Activity (Enterococcus faecalis): inactive | Activity (Bacillus subtilis): inactive | Activity (Streptococcus pneumoniae): inactive | Activity (Streptococcus pyogenes): inactive | Activity (Listeria monocytogenes): inactive | Activity (Salmonella typhimurium): inactive | Activity (Escherichia coli): inactive | Activity (Proteus vulgaris): inactive | Activity (Pseudomonas aeruginosa): inactive

COC(CI)c1c[nH]c(=O)[nH]c1=O (stereo not given)
Activity (Staphylococcus aureus): inactive | Activity [1]: inactive | Activity (Enterococcus faecalis): inactive | Activity (Streptococcus pneumoniae): inactive | Activity (Streptococcus pyogenes): inactive | Activity (Salmonella typhimurium): inactive | Activity (Escherichia coli): inactive | Activity (Proteus vulgaris): inactive | Activity (Pseudomonas aeruginosa): inactive

CCCCCCCCCCC#Cc1c[nH]c(=O)[nH]c1=O
Activity (Staphylococcus aureus): inactive | Activity [1]: inactive | Activity (Enterococcus faecalis): inactive | Activity (Bacillus subtilis): inactive | Activity (Streptococcus pneumoniae): inactive | Activity (Streptococcus pyogenes): inactive | Activity (Listeria monocytogenes): inactive | Activity (Salmonella typhimurium): inactive | Activity (Escherichia coli): inactive | Activity (Proteus vulgaris): inactive | Activity (Pseudomonas aeruginosa): inactive

CCCCCCCCCCCCC#Cc1c[nH]c(=O)[nH]c1=O
Activity (Staphylococcus aureus): inactive | Activity [1]: inactive | Activity (Enterococcus faecalis): inactive | Activity (Bacillus subtilis): inactive | Activity (Streptococcus pneumoniae): inactive | Activity (Streptococcus pyogenes): inactive | Activity (Listeria monocytogenes): inactive | Activity (Salmonella typhimurium): inactive | Activity (Escherichia coli): inactive | Activity (Proteus vulgaris): inactive | Activity (Pseudomonas aeruginosa): inactive

O=c1[nH]cc(C(CI)OCCF)c(=O)[nH]1 (stereo not given)
Activity (Staphylococcus aureus): inactive | Activity [1]: inactive | Activity (Enterococcus faecalis): inactive | Activity (Streptococcus pneumoniae): inactive | Activity (Streptococcus pyogenes): inactive | Activity (Salmonella typhimurium): inactive | Activity (Escherichia coli): inactive | Activity (Proteus vulgaris): inactive | Activity (Pseudomonas aeruginosa): inactive

CCCCCc1cc2c[nH]c(=O)nc2o1
Activity (Staphylococcus aureus): inactive | Activity [1]: inactive | Activity (Enterococcus faecalis): inactive | Activity (Bacillus subtilis): inactive | Activity (Streptococcus pneumoniae): inactive | Activity (Streptococcus pyogenes): inactive | Activity (Listeria monocytogenes): inactive | Activity (Salmonella typhimurium): inactive | Activity (Escherichia coli): inactive | Activity (Proteus vulgaris): inactive | Activity (Pseudomonas aeruginosa): inactive

CCOC(CI)c1c[nH]c(=O)[nH]c1=O (stereo not given)
Activity (Staphylococcus aureus): inactive | Activity [1]: inactive | Activity (Enterococcus faecalis): inactive | Activity (Streptococcus pneumoniae): inactive | Activity (Streptococcus pyogenes): inactive | Activity (Salmonella typhimurium): inactive | Activity (Escherichia coli): inactive | Activity (Proteus vulgaris): inactive | Activity (Pseudomonas aeruginosa): inactive

O=C(O)C(I)C(O)c1c[nH]c(=O)[nH]c1=O (stereo not given)
Activity (Staphylococcus aureus): inactive | Activity [1]: inactive | Activity (Enterococcus faecalis): inactive | Activity (Streptococcus pneumoniae): inactive | Activity (Streptococcus pyogenes): inactive | Activity (Salmonella typhimurium): inactive | Activity (Escherichia coli): inactive | Activity (Proteus vulgaris): inactive | Activity (Pseudomonas aeruginosa): inactive

O=c1[nH]cc(C(O)CI)c(=O)[nH]1 (stereo not given)
Activity (Staphylococcus aureus): inactive | Activity [1]: inactive | Activity (Enterococcus faecalis): inactive | Activity (Streptococcus pneumoniae): inactive | Activity (Streptococcus pyogenes): inactive | Activity (Salmonella typhimurium): inactive | Activity (Escherichia coli): inactive | Activity (Proteus vulgaris): inactive | Activity (Pseudomonas aeruginosa): inactive

CCCCCCCCC#Cc1c[nH]c(=O)[nH]c1=O
Activity (Staphylococcus aureus): inactive | Activity [1]: inactive | Activity (Enterococcus faecalis): inactive | Activity (Bacillus subtilis): inactive | Activity (Streptococcus pneumoniae): inactive | Activity (Streptococcus pyogenes): inactive | Activity (Listeria monocytogenes): inactive | Activity (Salmonella typhimurium): inactive | Activity (Escherichia coli): inactive | Activity (Proteus vulgaris): inactive | Activity (Pseudomonas aeruginosa): inactive
